Data set [1] relates to Cynomolgus monkey. Nature of the data set: Activation of monocytes in cynomolgus monkey plasma assessed as upregulation of MIP1 levels at 30 mg/kg, po after 24 hrs by Luminex assay (reference value: 37 pg/ml). Format: functional, Macaca fascicularis.
Data set [2] has as its system Plasma. Nature of the data set: Anti-inflammatory activity in C57BL/6J mouse plasma assessed as IL-10 levels at 1 mg/kg, po by multiplex assay (reference value: 120 pg/ml). In kind it is functional. In a few lines: (§1)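 Single oral gavage in 20% HP-β-CD to healthy C57BL/6 mice, groups of 15 at 0.3, 1, 3, 10 or 30 mg/kg. Three mice per group sacrificed at 0.5, 1, 2, 4 or 7 h. Plasma and liver cytokines by multiplex, maximum level reported, rounded to nearest multiple of 5.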

The test system of data set [3] is Cynomolgus monkey. Description: Proinflammatory activity in cynomolgus monkey plasma assessed as TNFalpha levels at 3 mg/kg, po after 24 hrs by Luminex assay (reference value: 285 pg/ml). In kind it is functional, Macaca fascicularis.
The test system of data set [4] is Cynomolgus monkey. Description: Upregulation of Tlr7 expression in cynomolgus monkey plasma at 9 mg/kg, po after 24 hrs by Fluidigm RT-qPCR analysis (reference value: 1.8). In kind it is functional, Macaca fascicularis. Background: Real-time PCR tracks product formation cycle by cycle.
Data set [5] has as its system Liver. Nature of the data set: Proinflammatory activity in C57BL/6J mouse liver assessed as IL-1beta levels at 10 mg/kg, po by multiplex assay. In kind it is functional.
Data set [6] in a line: Stability in rat hepatocytes assessed compound turnover at 1 uM after 60 mins. Conditions: read-out: Drug metabolism. In kind it is ADME, cell-based, Hepatocyte.
In data set [7] the target is TLR7 and TLR8 (Homo sapiens) (UniProt Q9NYK1+Q9NR97). Description: Agonist activity at TLR7/8 in human PBMCs co-cultured with primary human hepatocytes infected with HBV genotype C for 12 days assessed as increase in IFNgamma levels up to 5 uM measured after 42 days.
Data set [8] concerns Cynomolgus monkey. Description: Effect on cytokine profile in cynomolgus monkey plasma assessed as IP10 levels at 1 mg/kg, po after 24 hrs by Luminex assay (reference value: 18.5 pg/ml). Format: functional, Macaca fascicularis. In a few lines:
(§2)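 Healthy cynomolgus monkeys given single oral doses of 1, 3, 9 and 30 mg/kg, with a 2-week wash-out planned between doses. Systemic cytokine levels in plasma were sampled at 0.5, 1, 2, 4, 9 and 24 h postdose.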

For data set [9], the system named is Plasma. Nature of the data set: Effect on cytokine profile in C57BL/6J mouse plasma assessed as IFNgamma levels at 3 mg/kg, po by multiplex assay. In kind it is functional, organism-based. The gist of the method: as §1
Data set [10] in a line: Intrinsic clearance in rat liver microsomes assessed per mg protein at 1 uM up to 60 mins. Format: ADME, microsome. Conditions: read-out: CLH. (In general: Liver microsomes are vesicles of endoplasmic reticulum, rich in cytochrome P450 enzymes.)
In data set [11] the test system is Liver. Nature of the data set: Proinflammatory activity in C57BL/6J mouse liver assessed as TNFalpha levels at 1 mg/kg, po by multiplex assay (reference value: 15 pg/g). Format: functional, organism-based.
Data set [12] can be described thus: Intrinsic clearance in mouse liver microsomes assessed per mg protein at 1 uM up to 60 mins. Format: ADME, microsome. Conditions: read-out: CLH.
Data set [13] in a line: AUC (0 to last) in C57BL/6J mouse liver at 0.3 mg/kg, po by LC-MS analysis. Format: ADME, organism-based. Conditions: in vivo. The gist of the method: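 Healthy C57BL/6 mice were dosed once by mouth at 0.3, 1, 3, 10 or 30 mg/kg in 20% HP-β-CD, in groups of 15 per dose. Three mice per group were sacrificed at 0.5, 1, 2, 4 or 7 h, and plasma and liver compound levels were measured by LC–MS. Values were rounded to whole numbers.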

In data set [14] the target is T1, Toll-like receptor 7 (Homo sapiens) (UniProt Q9NYK1).
T1 sequence (whole entry): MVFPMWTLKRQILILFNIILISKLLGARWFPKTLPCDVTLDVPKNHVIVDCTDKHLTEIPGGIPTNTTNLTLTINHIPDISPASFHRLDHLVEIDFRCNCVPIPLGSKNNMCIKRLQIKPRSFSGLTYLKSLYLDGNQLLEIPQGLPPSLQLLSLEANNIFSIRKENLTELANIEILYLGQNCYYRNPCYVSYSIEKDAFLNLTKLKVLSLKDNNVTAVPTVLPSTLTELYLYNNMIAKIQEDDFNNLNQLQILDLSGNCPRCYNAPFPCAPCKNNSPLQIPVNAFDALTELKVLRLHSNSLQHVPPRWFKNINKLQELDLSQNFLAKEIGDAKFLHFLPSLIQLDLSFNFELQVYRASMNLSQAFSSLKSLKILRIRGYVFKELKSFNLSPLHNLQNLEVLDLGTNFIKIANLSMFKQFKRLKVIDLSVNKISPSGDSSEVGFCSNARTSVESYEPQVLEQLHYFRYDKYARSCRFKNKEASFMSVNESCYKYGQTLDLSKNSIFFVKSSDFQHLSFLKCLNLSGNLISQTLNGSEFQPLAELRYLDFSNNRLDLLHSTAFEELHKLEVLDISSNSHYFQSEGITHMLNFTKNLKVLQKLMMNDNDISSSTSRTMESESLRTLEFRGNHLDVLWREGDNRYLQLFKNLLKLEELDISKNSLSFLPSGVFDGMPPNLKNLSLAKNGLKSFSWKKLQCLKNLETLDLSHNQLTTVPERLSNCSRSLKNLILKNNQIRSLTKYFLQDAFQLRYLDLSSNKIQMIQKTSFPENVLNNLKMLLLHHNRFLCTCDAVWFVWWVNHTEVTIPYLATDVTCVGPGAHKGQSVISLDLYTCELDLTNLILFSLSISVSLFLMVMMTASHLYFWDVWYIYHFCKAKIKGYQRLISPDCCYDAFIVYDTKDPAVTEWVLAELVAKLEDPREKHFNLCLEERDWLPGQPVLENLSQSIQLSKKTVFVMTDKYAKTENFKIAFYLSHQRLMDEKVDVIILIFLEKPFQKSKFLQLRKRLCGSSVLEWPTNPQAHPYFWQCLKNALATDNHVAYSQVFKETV
Description: Agonist activity at TLR7 in human PBMC assessed as suppression of HCV replicon replication in human HuH7 luc/neo cells harboring RNA encoding bicistronic expression construct comprising wild type HCV type 1b NS3-NS5B regions exposed to conditioned media from compound treated PBMCs after 24 hrs by luciferase reporter gene assay. Format: cell-based. In a few lines: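 Human PBMCs were incubated with compound. Their medium was then transferred onto an HCV replicon system, so the antiviral read-out reflects interferon and cytokines the PBMCs induced. Values are reported as lowest effective concentration (LEC), averaged when determined in two or more independent experiments.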
A general note: A replicon is a self-replicating genome or part of one, used to study replication in cells.

Data set [15] relates to Liver. Nature of the data set: Proinflammatory activity in C57BL/6J mouse liver assessed as CXCL-1 levels at 0.3 mg/kg, po by multiplex assay (reference value: 25 pg/g). In kind it is functional.
The test system of data set [16] is Plasma. Description: Induction of IFNalpha levels in C57BL/6J mouse plasma at 30 mg/kg, po by ELISA. Format: functional.
The test system of data set [17] is Liver. Nature of the data set: Upregulation of IP-10 mRNA expression levels in C57BL/6J mouse liver at 0.3 mg/kg, po by RT-qPCR analysis (reference value: 1). In kind it is functional.
The test system of data set [18] is Plasma. Nature of the data set: Induction of IFNalpha levels in C57BL/6J mouse plasma at 10 mg/kg, po by ELISA. Format: functional.
Data set [19] relates to Liver. Description: Proinflammatory activity in C57BL/6J mouse liver assessed as IL-6 levels at 1 mg/kg, po by multiplex assay (reference value: 10 pg/g). Format: functional.
Data set [20] has as its system Cynomolgus monkey. Nature of the data set: Effect on cytokine profile in cynomolgus monkey plasma assessed as IL-15 levels at 3 mg/kg, po after 24 hrs by Luminex assay (reference value: 20 pg/ml). In kind it is functional, Macaca fascicularis. In a few lines: as §2

Structures are written as SMILES. Calls of active or inactive are those of the source. The calls are words filed in the database; no cut-off is given here.

For the molecule `CCC[C@@H](CCO)Nc1nc(N)nc2c(F)cccc12`, the Activity is 560 pg/mL in the data set with Cynomolgus monkey [1]; 485 pg/mL in the data set on Plasma [2]; 70 pg/mL with Cynomolgus monkey [3]; 29525 pg/g with Liver [5]; 1690 pg/mL in the data set on Cynomolgus monkey [8]; “Below limit of detection” in the data set with Plasma [9]. For the same molecule, the Activity result in the data set with Liver [11] was “Below limit of detection”; with Liver [15], 7790 pg/g; in the data set with Plasma [16], 1930 pg/mL; in the data set on Plasma [18], above 3200 pg/mL; with Liver [19] it was 905 pg/g; in the data set with Cynomolgus monkey [20], 60 pg/mL. The figures for the “fold change (FC)” value in the data set with Cynomolgus monkey [4] and in the data set on Liver [17] were 3.5 and 35, respectively. Also, the metabolised at 1 h, 1 µM in data set [6] came to 96%. In data set [7], the outcome was Active. Further, the microsomal CLint at 1 µM in data set [10] was determined as 24 µL/min/mg; in data set [12], 100 µL/min/mg. The molecule also registered an AUClast in [13] of 25 ng·h/g. For the same molecule, in data set [14], the MEC stood at 0.25 µM.
